Sampled rows, rich in hits. Any-hit rate of the full collection: about 4.7%.
MC4R antag cAMP = MC4R antagonists of cAMP signaling, primary screen, cell-based, TR-FRET, antagonist arm of biased-ligand search. Melanocortin receptor 4 (Homo sapiens), P32245. MC4R-expressing cells, MTII-stimulated cAMP, LANCE TR-FRET. inhibition, % at 6.5 µM. hit rate 0.48% among 360,000;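 active = inhibition above its plate's cutoff, the mean of tested wells on that plate plus 3 SD, cut at about 29% in these data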;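 also: 0% = Melanotan II alone and 100% = Melanotan II plus saturating MCL0020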
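Assay system: human MC4R-expressing U2OS cells; reagent: Melanotan II stimulation of cells; dosing: 6.5 µM single dose; timing: compound 30 min, challenge 1 h, detection 1 h; signal: TR-FRET cAMP assay; replicates: one well per compound, no replicates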
AHR activator = AHR activators, primary screen, cell-based, luminescence, luciferase reporter, human; Aryl hydrocarbon receptor (Homo sapiens), P35869; AHR-responsive luciferase reporter cells; activation, % at 5 µM; hit rate 2.5% among 320,000; in the data active = activation above about 47%;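 also: 0% = vehicle wells and 100% = reference agonist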
MC4R barr agon = MC4R agonists recruiting beta-arrestin, primary screen, cell-based, luminescence, agonist arm of biased-ligand search | Melanocortin receptor 4 (Homo sapiens), P32245 | U2OS MC4R beta-arrestin complementation; percent of melanotan II response, DMSO zero | activation, % at 8.9 µM | hit rate 0.98% among 360,000;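 active = activation above a per-plate cutoff, the mean activation of sample wells on that plate plus 3 SD, cut at about 8% in these data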
m5-HT2A agonist = mouse Htr2a agonists via beta-arrestin recruitment, primary screen, cell-based, luminescence | 5-hydroxytryptamine receptor 2A (Mus musculus), P35363 | CHO-K1 mHTR2A beta-arrestin complementation; percent of 30 µM serotonin response | activation, % at 7.6 µM | hit rate 0.66% among 360,000 | AID 624169, 2012;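 active = activation above a run cutoff, the mean activation of all tested compounds plus 3 SD, cut at about 14% in these data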;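 also: 0% = plate median of compound wells and 100% = 30 µM serotonin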
Target sequence (P35363 whole entry, looked up): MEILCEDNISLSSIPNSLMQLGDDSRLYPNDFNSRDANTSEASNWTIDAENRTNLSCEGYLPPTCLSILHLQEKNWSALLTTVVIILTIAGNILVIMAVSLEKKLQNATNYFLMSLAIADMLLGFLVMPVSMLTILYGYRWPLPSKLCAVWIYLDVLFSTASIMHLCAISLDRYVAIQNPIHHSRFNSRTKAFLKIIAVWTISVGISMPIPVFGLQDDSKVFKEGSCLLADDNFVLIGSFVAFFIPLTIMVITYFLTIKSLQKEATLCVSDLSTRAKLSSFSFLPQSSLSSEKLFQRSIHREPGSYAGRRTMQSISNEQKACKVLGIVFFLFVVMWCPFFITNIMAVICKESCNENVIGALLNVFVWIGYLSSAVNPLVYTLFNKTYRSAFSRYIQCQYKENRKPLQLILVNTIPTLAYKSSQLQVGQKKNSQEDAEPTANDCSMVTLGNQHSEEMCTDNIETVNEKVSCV
FXN GAA850 act = FXN promoter activators, primary screen, cell-based, luciferase luminescence, HEK293 lucGAA850; HEK293 lucGAA850 FXN promoter luciferase reporter, 24 h; percent of 10 µM SAHA response; activation, % at 6 µM; hit rate 0.56% among 360,000;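 active = activation above the average of all compounds screened plus 3 SD, cutoff fixed separately per campaign, cut at about 7.5% in these data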;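 also: 0% = DMSO wells and 100% = 10 µM SAHA wells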
MC4R barr conf = MC4R beta-arrestin agonists, retest, confirmation, cell-based, luminescence, U2OS; activation, % at 8.9 µM; U2OS MC4R beta-arrestin recruitment; scaled DMSO 0%, Melanotan II 100%; shares compounds with MC4R barr agon; hit rate 31% among 2,400;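 active = mean activation across replicates above the hit cutoff set in the earlier primary screen, cut at about 8% in these data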
MOR-DOR barr ag = agonists of MOR-DOR heterodimerization, counter-screen for MC4R biased agonist project, cell-based, luminescence; activation, % at 9.2 µM; hit rate 5.8% among 2,400; U2OS PathHunter beta-arrestin, beta-gal luminescence; percent of deltorphin B response, DMSO zero; shares compounds with MC4R barr agon;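 active = mean activation across replicates exceeds the hit threshold derived in the earlier primary screen, cut at about 18% in these data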;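 also: 100% = deltorphin B at 0.9 µM final and 0% = DMSO alone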
An asterisk follows results filed as active; · = no result shown.

SMILES	MC4R antag cAMP	AHR activator	MC4R barr agon	m5-HT2A agonist	FXN GAA850 act	MC4R barr conf	MOR-DOR barr ag
O=C(CN1CCCCCCC1)Nc1cc(Cl)cc(Cl)c1	27	3	14*	-2	-2	-2	3
Fc1cccc(Nc2nc(-c3ccncc3)nc3ccccc23)c1	27	33	12*	-3	2	1	6
CSc1sc(C(=O)NN)c2c1C1(CCC2)SCCS1	20	32	0	-6	3	·	·
O=C(N/N=C/c1cn(-c2ccccc2)nc1-c1ccccc1)c1ccco1	5	2	-2	0	5	·	·
O=C(Cc1cccs1)Nc1ccc(-c2nnc(-c3ccco3)o2)cc1	7	-5	11*	0	5	4	6
O=C(CCc1ccccc1)NCC(=O)N/N=C/c1ccc2c(c1)OCO2	12	5	-2	8	0	·	·
COc1ccc(CCNC(=O)c2ccco2)cc1OC	24	6	1	3	0	·	·
O=C(Nc1ccc(-c2noc(COc3ccccc3Cl)n2)cc1)c1ccco1	0	-5	27*	1	5	8	5
COc1ccccc1Nc1nc(-c2sc(NC(=O)C(C)(C)C)nc2C)cs1	-4	29	-1	-1	0	·	·
O=C(Nc1nc(-c2ccc([N+](=O)[O-])cc2)cs1)c1c(F)cccc1F	15	-4	24*	1	0	1	4
CCOC(=O)C1=C[C@@H](C(C)(C)C)N(S(=O)(=O)c2ccc(C)cc2)[C@H]1c1ccc(Cl)c(Cl)c1	·	·	·	7	·	·	·
O=C(COc1ccc(C(=S)N2CCOCC2)cc1Cl)Nc1ccccc1Cl	12	-6	22*	-1	-1	-1	4
COc1ccc(CN2CCN(Cc3ccc4cc(F)ccc4n3)CC2CCO)c(C)c1C (stereo not given)	13	8	1	-1	-1	·	·
O=C(N/N=C/c1ccc([N+](=O)[O-])o1)c1cn(-c2ccccc2)nc1-c1ccc(Cl)cc1	0	9	0	8	4	·	·
CC(C)N(C(=O)[C@H]1C[C@H](CC(=O)NCC23CC4CC(CC(C4)C2)C3)C(=O)N2CCc3c([nH]c4cc(CCC(=O)N(C)C)ccc34)[C@]12C)C(C)C	7	·	-1	0	-2	·	·
Clc1cccc(-c2cc3nc(NCCOc4ccccc4)ccn3n2)c1	2	·	11*	3	4	2	4
CC[C@@H]1CC2=C(C(=O)OC(C)(C)O2)[C@@H](c2ccc(Cl)cc2)O1	·	·	·	2	·	·	·
COc1cccc(-c2cnc3c(NC=O)cc(-c4cc(OC)c(OC)c(OC)c4)cn23)c1	-36	·	29*	4	4	26*	3
CCOc1ccc(-c2cc(CCCC(=O)NCCc3ccc(OC)c(OC)c3OC)no2)cc1	7	-8	24*	0	-8	0	10
CC(=O)Nc1cc(-c2ccccc2N(C)C)cn2c(-c3cccc(C(F)(F)F)c3)cnc12	-1	·	15*	3	0	11*	3
COc1ccc2oc(C(=O)OCC(=O)Nc3ccccc3OC)c(C)c2c1	-6	27	14*	-5	0	4	4
COc1cc(-c2cc(-c3ccccc3)nc(SCC(=O)Nc3nccs3)c2C#N)cc(OC)c1OC	-12	6	11*	3	3	5	3
O=C(NNC(=O)c1ccncc1)Nc1cc(Cl)ccc1Cl	1	·	0	8	0	·	·
CC(=O)c1cccc(N/C=C\c2nnnn2-c2ccc(F)cc2)c1	2	2	16*	-5	1	6	3
CCCNC(=O)C1(C)CCN(C(=O)c2oc3ccccc3c2C)C1 (stereo not given)	8	·	1	2	-2	·	·
SMILES	MC4R antag cAMP	AHR activator	MC4R barr agon	m5-HT2A agonist	FXN GAA850 act	MC4R barr conf	MOR-DOR barr ag
CCSc1ccc(NC(=O)c2cccnc2)cc1	5	-1	-2	-1	3	·	·
COc1ccc(-c2cc(C(F)(F)F)nc(SCC(=O)Nc3ccc4c(c3)OCO4)n2)cc1	-2	7	-1	4	3	·	·
COc1ccc(C2=CC(=O)CCC2)cc1	1	1	-1	0	0	·	·
COc1ccc(Nc2ccc(Nc3ccc(OC)cc3)nn2)cc1	-5	16	-1	-1	2	·	·
CCOc1ccc(S(=O)(=O)NCc2ccc3c(c2)OCO3)cc1C(=O)O	7	0	-1	0	1	·	·
Fc1ccc(-n2nnnc2-c2cnc(-c3cccs3)nc2C(F)(F)F)cc1	21	-2	11*	13	-11	-1	7
CC(=O)c1c(C)[nH]c(C(=O)OCC(=O)Nc2ccc([N+](=O)[O-])cc2Cl)c1C	8	12	28*	3	1	2	16
O=C(Oc1ccc(NC(=O)c2cc3c(cc2Br)OCO3)cc1)c1ccccc1	5	4	14*	-2	4	6	6
Cc1cccc(OCc2nnc(NC(=O)Cc3cccs3)s2)c1	-5	38	34*	-3	-1	9.9*	9
CCOc1ccc(NC(=O)c2ccc(NS(=O)(=O)c3cccc4cccnc34)cc2)cc1	1	·	-1	4	3	·	·
O=C(Nc1ccc(-c2nnc3n2CCCCC3)cc1)c1ccco1	5	-1	-2	0	2	·	·
CC(=O)NCCNC(=O)[C@H](Cc1ccccc1)NC(=O)c1cccs1	9	-2	0	-4	2	·	·
CC(C)c1ccc(NC(=O)COC(=O)/C=C/c2cccc(Br)c2)cc1	-2	3	11*	-1	2	5	3
Cc1ccc(N/N=C(\C#N)C(=N)N2CCCCCC2)cc1	-7	26	-3	-4	2	·	·

From PubChem BioAssay
